According to PubChem BioAssay AID651950 (The Scripps Research Institute Molecular Screening Center, 2012):
Activity calls are given as the source filed them. No rule for the calls is given here.

Test: Hsp70 transcriptional activators, SAR follow-up, cell-based, HeLa, Hsp70 promoter luciferase, luminescence (AID 651950)
Details: HeLa hsp70.1pr-luc reporter; at 99 µM (top of the series)
Summary of the method: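 detection: luciferase luminescence; read-out: % activation relative to DMSO and MG132 controls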
With `O=C1NC(=O)C(=C/C=C/c2cccnc2)C(=O)N1` the activation was 22.5% (inactive).
In the case of `COc1ccc(/C=C/C=C2C(=O)NC(=O)NC2=O)cc1`, the activation is reported as -1.7% (active).
For `C=CCN1C(=O)NC(=O)/C(=C/C=C/c2ccccc2)C1=O`, the activation was -1.7% (active).
In the case of `O=C1NC(=O)C(=C/C=C/c2ccc(Br)cc2)C(=O)N1`, the activation is reported as -0.8% (active).
For `O=C1NC(=O)C(=C/C=C/c2ccco2)C(=O)N1`, the activation was -0.7% (active).
With `O=C1NC(=O)N(Cc2ccccc2)C(=O)/C1=C/C=C/c1ccccc1` the activation was -1.2% (active).
With `O=C1NC(=O)C(=C/C=C/c2ccc([N+](=O)[O-])cc2)C(=O)N1` the activation was -1.1% (active).
In the case of `O=C1NC(=O)C(=C/C=C/c2ccc(Cl)cc2)C(=O)N1`, the activation is reported as -1.1% (active).
With `CN(C)c1ccc(/C=C/C=C2C(=O)NC(=O)NC2=O)cc1` the activation was 0.4% (inactive).
